What was measured:
[1] = system: Rattus norvegicus; test: Antihypertensive activity in renal hypertensive rats 6 hr after oral administration (10 mg/Kg); assay type: functional
Summary of the method: (§1)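 Renal hypertensive rats (5 or 10 per group), 10 mg/kg given orally. Systolic pressure measured indirectly by tail occluding cuff with pulse sensor, once before dosing as control and again at 1, 2, 4, 6 and 8 h. Values are changes in mean systolic pressure from control (mmHg). Significance of control vs posttreatment assessed by Wilcoxon's signed rank test (p < 0.05).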

[2] = system: Rattus norvegicus; test: Antihypertensive activity in renal hypertensive rats 1 hr after oral administration (10 mg/Kg); assay type: functional; summary of the method: as §1
[3] = system: Rattus norvegicus; test: Antihypertensive activity in renal hypertensive rats 8 hr after oral administration (10 mg/Kg); assay type: functional; summary of the method: as §1
[4] = system: Felis catus; test: Change in blood pressure in normotensive anesthetized cat.; assay type: functional
Summary of the method: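 Normotensive cats of either sex (2-4 kg) anesthetized with α-chloralose (80 mg/kg iv). Trachea, femoral artery and jugular vein cannulated. Compound given iv at 10 mg/kg, with 1 mg/kg iv used in one case. Mean blood pressure recorded by pressure transducer before and 30 min after dosing, reported as decrease in mmHg.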

[5] = system: Rattus norvegicus; test: Antihypertensive activity in renal hypertensive rats 2 hr after oral administration (10 mg/Kg); assay type: functional; summary of the method: as §1
[6] = system: Felis catus; test: Control blood pressure in normotensive anesthetized cat at dose 10 mg/Kg iv
[7] = system: Rattus norvegicus; test: Antihypertensive activity in renal hypertensive rats 4 hr after oral administration (10 mg/Kg); assay type: functional; summary of the method: as §1

NCC(C(=O)O)c1c[nH]c2ccccc12 (centres undefined) gave a BP [1] of -13 mmHg, a BP [2] of -6 mmHg and a BP [3] of -8 mmHg. For the same molecule, the BP [4] was -10 mmHg, the BP [5] was -8 mmHg and the “control BP” value [6] was 153 mmHg. For the same molecule, the BP [7] was -10 mmHg.

Molecule CCOC(=O)CC(c1nnn[nH]1)c1c[nH]c2cc(Cl)ccc12 (centres undefined) has a BP [1] of -17 mmHg, a BP [2] of -5 mmHg and a BP [3] of -11 mmHg. The BP [4] was -20 mmHg, the BP [5] was 2 mmHg and the “control BP” value [6] was 175 mmHg. The BP [7] was -4 mmHg.

CCOC(=O)CC(c1nnn[nH]1)c1c[nH]c2cc(OC)c(OC)cc12 (centres undefined) gave a BP [1] of -25 mmHg, a BP [2] of -11 mmHg and a BP [3] of -14 mmHg. For the same molecule, the BP [4] was -6 mmHg, the BP [5] was -15 mmHg and the “control BP” value [6] was 164 mmHg. The BP [7] was -20 mmHg.

In the case of COC(=O)CC(CN)c1c[nH]c2cc(Cl)ccc12 (centres undefined), the BP [1] is reported as -11 mmHg, the BP [2] is reported as 2 mmHg and the BP [3] is reported as -6 mmHg. For the same molecule, the BP [4] was -10 mmHg, the BP [5] was -4 mmHg and the “control BP” value [6] was 158 mmHg. The BP [7] was -3 mmHg.

CCOC(=O)CC(CNC(C)=O)c1c[nH]c2ccccc12 (centres undefined) was tested, and the BP [1] was -6 mmHg, the BP [2] was -8 mmHg and the BP [3] was -2 mmHg. The BP [4] was -21 mmHg, the BP [5] was -11 mmHg and the “control BP” value [6] was 169 mmHg. The BP [7] was -7 mmHg.

Work on COC(=O)C(CN(C)C)c1c[nH]c2ccc(OC)cc12.O=C(O)C(=O)O (centres undefined) yielded a BP [1] of 14 mmHg, a BP [2] of -9 mmHg and a BP [3] of 13 mmHg. The BP [4] was -35 mmHg, the BP [5] was -2 mmHg and the “control BP” value [6] was 167 mmHg. The BP [7] was 1 mmHg.

COC(=O)C(CN)c1c[nH]c2cc(Cl)ccc12.Cl (centres undefined) was tested, and the BP [1] was -15 mmHg, the BP [2] was -14 mmHg and the BP [3] was -7 mmHg. For the same molecule, the BP [4] was -7 mmHg, the BP [5] was -23 mmHg and the “control BP” value [6] was 140 mmHg. The BP [7] was -17 mmHg.

COC(=O)C(CN)c1c[nH]c2ccc(Cl)cc12.Cl (centres undefined) showed a BP [1] of 2 mmHg, a BP [2] of -8 mmHg and a BP [3] of 5 mmHg. For the same molecule, the BP [4] was -61 mmHg, the BP [5] was -5 mmHg and the “control BP” value [6] was 160 mmHg. The BP [7] was 0 mmHg.

NCC(C(=O)O)c1c[nH]c2ccc(F)cc12 (centres undefined) gave a BP [1] of -15 mmHg, a BP [2] of -19 mmHg and a BP [3] of 0 mmHg. For the same molecule, the BP [4] was -25 mmHg, the BP [5] was -26 mmHg and the “control BP” value [6] was 180 mmHg. For the same molecule, the BP [7] was -27 mmHg.

COC(=O)CC(CN)c1c[nH]c2ccccc12 (centres undefined) was tested, and the BP [1] was -7 mmHg, the BP [2] was -1 mmHg and the BP [3] was -1 mmHg. The BP [4] was -4 mmHg, the BP [5] was -11 mmHg and the “control BP” value [6] was 184 mmHg. The BP [7] was 2 mmHg.

CCOC(=O)CC(c1nnn[nH]1)c1c[nH]c2ccccc12 (centres undefined) gave a BP [1] of -22 mmHg, a BP [2] of -4 mmHg and a BP [3] of -7 mmHg. For the same molecule, the BP [4] was 2 mmHg, the BP [5] was -22 mmHg and the “control BP” value [6] was 168 mmHg. For the same molecule, the BP [7] was -27 mmHg.

In the case of NCC(c1nnn[nH]1)c1c[nH]c2ccccc12 (centres undefined), the BP [1] is reported as 5 mmHg, the BP [2] is reported as 8 mmHg and the BP [3] is reported as 2 mmHg. For the same molecule, the BP [4] was -5 mmHg, the BP [5] was 1 mmHg and the “control BP” value [6] was 155 mmHg. The BP [7] was 8 mmHg.

COC(=O)C(N)Cc1c[nH]c2ccc(OC)cc12 (centres undefined) showed a BP [1] of 4 mmHg, a BP [2] of -7 mmHg and a BP [3] of -1 mmHg. The BP [4] was -12 mmHg, the BP [5] was 4 mmHg and the “control BP” value [6] was 136 mmHg. The BP [7] was -8 mmHg.

CCOC(=O)C(CNC(C)=O)c1cn(C(=O)OCC)c2cccc(Cl)c12 (centres undefined) gave a BP [1] of 0 mmHg, a BP [2] of -8 mmHg and a BP [3] of 2 mmHg. The BP [4] was 11 mmHg, the BP [5] was -1 mmHg and the “control BP” value [6] was 183 mmHg. For the same molecule, the BP [7] was 3 mmHg.

COC(=O)C(c1c[nH]c2ccc(OC)cc12)C(C)N (centres undefined) was tested, and the BP [1] was 3 mmHg, the BP [2] was -6 mmHg and the BP [3] was 2 mmHg. It also gave a BP [5] of -3 mmHg and a BP [7] of -3 mmHg.

In the case of COc1ccc2[nH]cc(C(CNC(C)=O)C(=O)O)c2c1 (centres undefined), the BP [1] is reported as -28 mmHg, the BP [2] is reported as -16 mmHg and the BP [3] is reported as -8 mmHg. For the same molecule, the BP [4] was -14 mmHg, the BP [5] was -18 mmHg and the “control BP” value [6] was 154 mmHg. For the same molecule, the BP [7] was -24 mmHg.

For CCOC(=O)C(CNC(C)=O)c1cn(C(=O)OCC)c2cc(Cl)ccc12 (centres undefined), the BP [1] was -7 mmHg, the BP [2] was -18 mmHg and the BP [3] was -3 mmHg. The BP [4] was -2 mmHg, the BP [5] was -12 mmHg and the “control BP” value [6] was 165 mmHg. The BP [7] was -12 mmHg.

With NCC(C(=O)O)c1c[nH]c2cc(Cl)ccc12 (centres undefined) the BP [1] was -14 mmHg, the BP [2] was -4 mmHg and the BP [3] was -9 mmHg. The BP [4] was -2 mmHg, the BP [5] was -5 mmHg and the “control BP” value [6] was 179 mmHg. For the same molecule, the BP [7] was -6 mmHg.
